Mot1-301 SUMO: SUMOylation pathway inhibition by Mot1-301 growth rescue; hit rate 1% among 320,000; growth rescue, % at 18.8 µM; S. cerevisiae Mot1-301 growth rescue, ATP luminescence, 38.5C; percent above DMSO median, 100 means doubled;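 active = every valid replicate shows activation above 250% relative to neutral control wells; inactive = the rest, any valid replicate at or below 250%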;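 note: OY570 slx delta 5 strain wells were the positive control but not used for scaling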
Efflux pump inh: inhibitors of Candida antifungal efflux pumps expressed in yeast; S. cerevisiae Candida pump triplex, Nile Red efflux; inhibition, % at 10 µM; hit rate 0.44% among 330,000;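 active = plate passing quality check with inhibition over a set limit, or well fluorescence over plate mean plus 4 SD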;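 note: Nile Red retained in pooled yeast measured as flow cytometry median fluorescence; 0% = buffer negative control and 100% = Enniatin B positive control; higher means more Nile Red kept so more efflux inhibition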
Cneo AK release: Cryptococcus neoformans lysis via adenylate kinase release; C. neoformans lysis, adenylate kinase release luminescence, 4 h; normalised: neutral wells 0, clomiphene wells 100; lysis activity, % at 15 µM; hit rate 0.2% among 360,000;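 active = mean lysis activity across replicates of at least 80%, whatever share of replicates individually reach that level; inactive = mean lysis activity below 80%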
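Material – Cryptococcus neoformans yeast cells · Quantity – 5 × 10^6 yeast cells/mL · Buffer or medium – YPD medium · Compound – single dose · Timing – 4 h static compound exposure, 37 °C, read 1 h post-reagent · Signal – adenylate kinase release luminescence · Read-out basis – lysis from increased AK signal · Benchmarks – Clomiphene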
C2C12 statin: suppressors of simvastatin-induced myotoxicity in C2C12 myotubes; ATP luminescence, 48 h; scaled: DMSO 0, geranylgeraniol control 100; rescue of ATP level, % at 7.49 µM; hit rate 0.78% among 330,000;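 active = mean ATP rescue above about 67%, or every replicate alone reaching that limit, limit read from the data, passing the limit was not always enough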;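 note: myotubes were challenged with 10 µM simvastatin during compound exposure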
Numbers without * were called inactive; / = no result given; + = active, no number. Most compounds without a hit are left out; they make up all but 1.8% or so of the library.

SMILES | Mot1-301 SUMO | Efflux pump inh | Cneo AK release | C2C12 statin
O=C(CO/N=C/c1cccc([N+](=O)[O-])c1)Nc1ccc2ccccc2c1 | 338* | 0 | 0 | 9
O=C(CSc1nnc(NC(=O)C2CCC2)s1)Nc1ccccc1 | 63 | 0 | -3 | 5
O=C(O)C1c2ccccc2C(=O)N(Cc2ccc(F)cc2)C1c1ccncc1 (stereo not given) | 5 | 0 | -2 | /
Cc1ccc(NC(=S)N2CCN(c3ccccn3)CC2)c(C)c1 | 325* | 0 | / | /
C[C@H](CO)N1C[C@H](C)[C@@H](CN(C)C(=O)Nc2cccc3ccccc23)Oc2ccc(NS(=O)(=O)c3cn(C)cn3)cc2C1=O | / | / | 0 | 21
Cc1ccc(S(=O)(=O)Nc2cccc3c2O[C@@H](CN(C)Cc2ccc(C(F)(F)F)cc2)[C@H](C)CN([C@H](C)CO)C3=O)cc1 | / | / | -1 | 101*
Cc1ccc(/C(O)=C2\C(=O)C(=O)N(CCN(C)C)C2c2ccccc2F)cc1 (stereo not given) | 12 | 0 | 11 | 1
CCCCC(=O)N(Cc1nc2sc(C)c(C)c2c(=O)[nH]1)C1CCCC1 | + | 0 | / | /
C[C@@H]1CN([C@@H](C)CO)C(=O)c2cc(NS(=O)(=O)c3ccc(F)cc3)ccc2O[C@@H](C)CCCCO[C@@H]1CN(C)Cc1ccc2c(c1)OCO2 | / | / | 99* | /
CCc1cc2c3c(c1)C1(C(=O)N3C(C)(C)CC2C)C(C#N)=C(N)N2C(=C1C#N)Nc1ccccc12 (stereo not given) | 608* | 0 | / | /
CCCC(=O)Nc1ccc2c(c1)OC[C@H](C)N(Cc1cncnc1)C[C@@H](C)[C@H](OC)CN(C)C2=O | / | / | 1 | 0
Cc1cc(N2CCN(c3cccc(C)c3C)CC2)nc(-c2ccccc2)n1 | 93 | 0 | 21 | 117*
C=CCc1cccc(CNc2c(C)n(C)n(-c3ccccc3)c2=O)c1O | -6 | 0 | -2 | 8
COc1ccc(CSc2n[nH]c(=O)[nH]c2=O)cc1 | / | / | 0 | -4
COc1ccccc1OCC(=O)N/N=C1/SCC(=O)N1Cc1ccccc1 | 354* | 0 | 2 | 3
CCOC(=O)C(Cc1ccccc1)C(=O)Nc1ccc(NC(=O)C(Cc2ccccc2)C(=O)OCC)cc1 (stereo not given) | 17 | 0 | -3 | /
Fc1cccc(-c2c(-c3ccccc3)ncc3cc(F)ccc23)c1 | -26 | 0 | 1 | 23
COCCCn1c(=S)[nH]c2sc3c(c2c1=O)CCCC3 | 1 | 0 | -2 | -16
CCc1ccccc1N(CC(=O)NC1CCCCC1)C(=O)CNC(=O)c1ccco1 | 3 | 2 | 2 | 33
Cc1ccc(CNC(=O)c2cc(COc3c(F)cccc3F)on2)s1 | / | 0 | -2 | -14
CCCNC(=O)N1C[C@@H](O)COC[C@H]2O[C@H](CC(=O)N3CCN(C)CC3)CC[C@@H]21 | / | / | 105* | -3
CCn1c(=O)c(-c2nc3ccccc3[nH]2)c(O)c2ccccc21 | -16 | 1 | / | /
CC(C)CC#Cc1cnc2c(c1)C(=O)N([C@H](C)CO)C[C@H](C)[C@@H](CN(C)Cc1cccc(F)c1)O2 | / | / | 88* | 36
CC1CCc2sc(C(=O)N3CCC(C(N)=O)CC3)cc2C1 (stereo not given) | -19 | 0 | -3 | 0
CC(=O)Nc1cc(C(=O)N2CCc3ccccc3C2)ccc1Sc1ccc(C)cc1 | 36 | 0 | / | /
SMILES | Mot1-301 SUMO | Efflux pump inh | Cneo AK release | C2C12 statin
CC(C)(C)c1ccc(C(=O)CC(Sc2ccc(Cl)cc2)C(=O)O)cc1 (stereo not given) | 533* | 0 | / | /
COc1ccc(CCNC(=O)CCSCc2ccccc2F)cc1OC | 263* | 0 | -3 | 1
COc1ccc(C2CC(=O)Oc3c(C(CCN4CCCCC4)c4ccc(N(C)C)cc4)c(OC)cc(OC)c32)cc1 (stereo not given) | -30 | / | 1 | 121*
COc1ccc(S(=O)(=O)N(C)C[C@@H]2Oc3ccc(NS(=O)(=O)c4ccc(Cl)cc4)cc3CC(=O)N([C@@H](C)CO)C[C@H]2C)cc1 | / | / | 15 | 73*
COc1ccc(S(=O)(=O)N2CCN(c3ccccc3)CC2)cc1OC | / | / | -6 | /
Cc1ccc(S(=O)(=O)N(C)C[C@H]2Oc3ccc(NC(=O)Cc4ccccc4)cc3CC(=O)N([C@@H](C)CO)C[C@@H]2C)cc1 | / | / | 50 | 85*
C[C@@H]1CN([C@@H](C)CO)C(=O)Cc2cc(NC(=O)C3CCCCC3)ccc2O[C@H]1CN(C)Cc1ccc(-c2ccccc2)cc1 | / | / | -2 | 137*
C[C@@H]1CN([C@@H](C)CO)C(=O)c2cccc(NS(=O)(=O)c3cccs3)c2O[C@@H]1CN(C)C(=O)Nc1ccc(C(F)(F)F)cc1 | / | / | -4 | 96*
CCCSc1nc(N)c2c3c(sc2n1)CN(C)CC3 | -1 | 0 | 3 | 99*
Cc1ccc(Nc2nnc(SCC(=O)NC3CCS(=O)(=O)C3)s2)c(C)c1 (stereo not given) | -7 | 0 | / | /
COc1ccc(C=Nc2ccc3[nH]ncc3c2)c(O)c1 | 51 | 0 | / | /
Cc1csc2nc(CNC(=O)c3cccc(C(F)(F)F)c3)cn12 | -5 | 0 | / | 109*
Cc1noc(C)c1NC(=O)N(C)C[C@H]1OCCCC[C@H](C)Oc2ccc(NC(=O)NC(C)C)cc2C(=O)N([C@@H](C)CO)C[C@@H]1C | / | / | 90* | /
C[C@H](CO)N1C[C@H](C)[C@@H](CN(C)C(=O)CCCN(C)C)OCCCC[C@H](C)Oc2ccc(NC(=O)Nc3ccc(C(F)(F)F)cc3)cc2C1=O | / | / | 6 | 90*
Cc1cc(/C=N/NC(=O)c2ccc(CN3CCOCC3)cc2)c(C)n1-c1ccccc1 | 6 | 0 | 6 | 116*
Cc1ccc(-c2nnn(CC(=O)Nc3cccc4cccnc34)n2)o1 | 353* | 0 | 0 | -1
O=c1[nH]c(=S)c2[nH]c(=S)n(-c3ccccc3)c2[nH]1 | / | / | 2 | 99*
O=C(COC(=O)C1CC(O)CN1S(=O)(=O)c1ccccc1[N+](=O)[O-])c1ccc[nH]1 (stereo not given) | -12 | 0 | 0 | -2
CC(C)c1ccc(NC(=O)[C@H]2CSCN2C(=O)[C@@H]2CCC(=O)N2)cc1 | 133 | 0 | -2 | 109*
CCOc1cc(CNCCSc2nnnn2C)cc(Br)c1OCc1ccccc1F | 24 | 0 | 2 | -25
CCOC(=O)c1[nH]c2ccccc2c1NC(=O)Nc1ccc(OC)cc1 | -8 | 0 | 0 | 119*
COc1ccc(NC(=O)N(C)C[C@@H]2Oc3ccc(NC(=O)Nc4ccccc4)cc3CC(=O)N([C@H](C)CO)C[C@H]2C)cc1 | / | / | 2 | -20
C=CCn1c(-c2csc(-c3ccc(Cl)cc3)n2)n[nH]c1=S | / | 0 | / | /
Cc1ccc(S(=O)(=O)NCCN=C(CN2CCCC2)NS(=O)(=O)c2ccc(C)cc2)cc1 | 39 | 0 | -3 | 112*
O=C(Nc1ccccc1)C(c1ccccc1)c1ccccc1 | 169 | 0 | -5 | 16
SMILES | Mot1-301 SUMO | Efflux pump inh | Cneo AK release | C2C12 statin
O=C(COC(=O)/C=C/c1ccc(S(=O)(=O)N2CCOCC2)cc1)NCc1ccc(F)cc1 | 307* | 0 | / | /
C[C@H](CO)N1C[C@H](C)[C@H](CN(C)C(=O)c2cccnc2)Oc2ncc(C#CCN(C)C)cc2C1=O | / | / | 1 | 13
Cc1cccn2c(=O)c3cc(C(=O)NCC4CCCO4)c(=N)n(Cc4cccnc4)c3nc12 (stereo not given) | 8 | 0 | 2 | /
CS(=O)(=O)N1CCCC(C(=O)NCCN2CCC(Cc3ccccc3)CC2)C1 (stereo not given) | 180 | 0 | 0 | 0
CN(c1ccc(Cl)cc1)c1cc(=O)n(C)c2ccccc12 | -10 | 0 | -5 | 129*
Cc1nn(C)c(C)c1NC(=O)COc1ccc(F)cc1Br | -14 | 0 | -1 | 5
Cc1nn(C(=O)c2cccnc2)c(C)c1Sc1ccc(Br)cc1 | 57 | 0 | -1 | 75*

Screening data: PubChem BioAssay, several laboratories
